From ChEMBL document CHEMBL2331340, “Novel antitumor indolizino[6,7-b]indoles with multiple modes of action: DNA cross-linking and topoisomerase I and II inhibition” (J Med Chem, 2013) come the findings set out here.

Calls of active or inactive are those of the source. The calls are words filed in the database; no cut-off is given here. Bounds are passed on as bounds.

Data set [1] has as its target DNA topoisomerase 2-alpha (Homo sapiens) (UniProt P11388). Particulars: 50 to 200 uM.
The nature of data set [2]: Cell cycle arrest in human CL141T cells assessed as accumulation at G2/M phase at 2 x IC50 after 24 hrs by propidium iodide staining-based FACS flow cytometric analysis. The format is functional. Summed up:
(§1)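 CL141T cells treated at 0.5-, 1- and 2-fold IC50 for 24, 48 and 72 h. Cells fixed in ice-cold 70% EtOH, then stained with 4 μg/mL propidium iodide in PBS with 1% Triton X-100 and 0.1 mg/mL RNase A. Phase distribution from flow cytometry DNA histograms; sub-G1 fraction scored as well.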
(Flow cytometry measures light scatter and fluorescence of single cells or particles in a stream.)

A short description of data set [3]: Cytotoxicity against human KB-VIN10 cells after 72 hrs by Alamar blue assay. Conditions: KB-VIN10, 72 h.
Data set [4] has as its system MX1. The experiment in a line: Cytotoxicity against human MX1 cells after 72 hrs by SRB assay. The format is functional, cell-based. Particulars: MX1, 72 h. On the technique in general: In SRB staining, fixed cells bind dye roughly in proportion to their protein.
Another data set relates to Mus musculus. The experiment in a line: Toxicity in nude mouse xenografted with human MX1 cells assessed as body weight loss at 35 mg/kg, iv qd administered 4 days measured for 20 days. The format is organism-based. On the set-up: dose 35 mg/kg, route intravenous. Conditions: in vivo, 480 h. (In xenograft studies the graft and the host belong to different species.)
A short description of data set [5]: Resistance factor, ratio of IC50 for human KB-VIN10 cells to IC50 for human KB cells. The format is functional.
Data set [6] can be described thus: Cytotoxicity against human HEL299 cells. The format is cell-based. Particulars: HEL 299.
Data set [7] is described as follows: Cytotoxicity against human CL141T cells after 72 hrs by Alamar blue assay. The format is functional, cell-based. The gist of the method:
(§2)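 Cells exposed to compound for 72 h, then Alamar blue added with a further 10−12 h at 37 °C and a spectrophotometric read. IC50 from six or seven concentrations by median-effect analysis; mean ± STDEV, n = 3. CL141T is a line derived from a patient lung tumor passaged as a SCID mouse xenograft.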

The next data set concerns KB. Description: Cytotoxicity against human KB cells after 72 hrs by Alamar blue assay.
Data set [8] can be described thus: Cytotoxicity against human OECM1 cells after 72 hrs by Alamar blue assay. Format: functional, cell-based. Particulars: OECM1, 72 h. The gist of the method: as §2
Data set [9] can be described thus: Cell cycle arrest in human CL141T cells assessed as accumulation at sub-G1 phase at 0.5 x IC50 to 2 x IC50 after 72 hrs by propidium iodide staining-based FACS flow cytometric analysis. Format: functional. The gist of the method: as §1
The subject of a further data set is PC-3. The experiment in a line: Cytotoxicity against human PC3 cells after 72 hrs by Alamar blue assay. Format: functional, cell-based. Conditions: PC-3, 72 h. Summed up:
as §2

In a further data set the test system is HCT-116. Description: Cytotoxicity against human HCT116 cells after 72 hrs by Alamar blue assay. Format: functional, cell-based. Particulars: HCT-116, 72 h. Summed up: as §2
Data set [10] can be described thus: Cell cycle arrest in human CL141T cells assessed as accumulation at G2/M phase at 0.5 x IC50 to 1 x IC50 after 48 to 72 hrs by propidium iodide staining-based FACS flow cytometric analysis. The format is functional. The gist of the method: as §1
Data set [11] deals with MX1. The experiment in a line: Antitumor activity against human MX1 cells xenografted in nude mouse assessed as tumor growth inhibition at 35 mg/kg, iv qd administered 4 days measured on day 20 relative to vehicle-treated control. Format: functional. Particulars: read-out: TGI.
A further data set relates to CCRF-CEM. Description: Cytotoxicity against human CCRF-CEM cells after 72 hrs by XTT assay. The format is functional, cell-based. The gist of the method: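 CCRF-CEM T-ALL cells incubated with compound for 72 h. XTT with phenazine methosulfate then added for 6 h at 37 °C, absorbance read at 450 and 630 nm. IC50 from six or seven concentrations by median-effect analysis; mean ± STDEV, n = 3.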

A further data set deals with Escherichia coli. Description: Induction of Escherichia coli pEGFP-N1 DNA interstrand cross-linking at 1 to 10 uM after 2 hrs by alkaline agarose gel shift assay. The gist of the method:
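Plasmid pEGFP-N1 DNA (1500 ng) incubated with compound at 1, 5 and 10 μM in 3 mM NaCl/1 mM sodium phosphate pH 7.4/1 mM EDTA, 2 h at 37 °C. DNA then BamHI-linearized, EtOH-precipitated, denatured in 0.5 N NaOH/10 mM EDTA, run on 0.8% alkaline agarose at 4 °C (18 V, 22 h), stained with ethidium bromide.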

A short description of data set [12]: Cell cycle arrest in human CL141T cells assessed as accumulation at S phase at 3.75 to 15 uM after 24 hrs by propidium iodide staining-based FACS flow cytometric analysis. Format: functional. Summed up:
as §1

DNA topoisomerase 2-alpha (Homo sapiens), sequence (P11388 whole entry): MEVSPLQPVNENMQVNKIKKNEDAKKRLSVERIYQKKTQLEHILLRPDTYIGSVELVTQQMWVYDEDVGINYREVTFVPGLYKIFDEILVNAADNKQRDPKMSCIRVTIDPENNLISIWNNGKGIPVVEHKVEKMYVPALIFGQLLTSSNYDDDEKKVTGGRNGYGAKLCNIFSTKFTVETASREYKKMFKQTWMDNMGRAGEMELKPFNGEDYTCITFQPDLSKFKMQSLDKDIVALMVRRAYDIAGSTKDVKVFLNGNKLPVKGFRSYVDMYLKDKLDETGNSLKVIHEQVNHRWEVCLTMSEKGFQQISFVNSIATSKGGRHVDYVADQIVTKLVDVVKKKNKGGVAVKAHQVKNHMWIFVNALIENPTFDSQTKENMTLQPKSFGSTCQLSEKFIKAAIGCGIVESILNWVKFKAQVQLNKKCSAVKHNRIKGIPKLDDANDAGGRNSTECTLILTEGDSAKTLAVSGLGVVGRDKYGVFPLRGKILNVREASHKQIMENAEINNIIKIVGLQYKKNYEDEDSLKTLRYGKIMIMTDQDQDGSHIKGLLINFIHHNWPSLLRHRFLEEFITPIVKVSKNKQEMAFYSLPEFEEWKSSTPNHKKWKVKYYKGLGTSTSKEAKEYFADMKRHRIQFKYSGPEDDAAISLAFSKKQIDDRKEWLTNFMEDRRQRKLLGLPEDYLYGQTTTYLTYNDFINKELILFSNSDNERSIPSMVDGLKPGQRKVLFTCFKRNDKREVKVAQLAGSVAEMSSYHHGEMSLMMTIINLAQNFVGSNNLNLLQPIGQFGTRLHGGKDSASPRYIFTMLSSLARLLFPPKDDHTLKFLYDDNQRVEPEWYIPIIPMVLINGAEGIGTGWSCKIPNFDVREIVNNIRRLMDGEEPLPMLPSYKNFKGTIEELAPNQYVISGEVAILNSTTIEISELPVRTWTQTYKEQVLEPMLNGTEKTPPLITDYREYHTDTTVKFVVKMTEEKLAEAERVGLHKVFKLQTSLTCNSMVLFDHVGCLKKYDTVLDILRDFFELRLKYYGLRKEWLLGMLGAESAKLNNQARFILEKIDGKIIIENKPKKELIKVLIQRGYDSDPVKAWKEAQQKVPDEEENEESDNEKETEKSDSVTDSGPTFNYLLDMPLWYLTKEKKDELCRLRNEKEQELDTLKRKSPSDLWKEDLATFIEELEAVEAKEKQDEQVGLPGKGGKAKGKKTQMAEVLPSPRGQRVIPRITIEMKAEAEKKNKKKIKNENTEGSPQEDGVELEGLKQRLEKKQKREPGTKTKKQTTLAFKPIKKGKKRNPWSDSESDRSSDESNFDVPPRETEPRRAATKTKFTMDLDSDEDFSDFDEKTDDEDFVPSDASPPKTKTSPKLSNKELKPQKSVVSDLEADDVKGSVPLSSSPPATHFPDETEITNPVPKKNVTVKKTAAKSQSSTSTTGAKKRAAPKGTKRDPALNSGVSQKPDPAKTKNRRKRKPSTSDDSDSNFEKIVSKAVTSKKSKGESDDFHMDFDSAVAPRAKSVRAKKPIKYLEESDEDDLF

Regarding `COc1cc([C@@H]2c3cc4c(cc3[C@@H](O[C@@H]3O[C@@H]5CO[C@@H](C)O[C@H]5[C@H](O)[C@H]3O)[C@H]3COC(=O)[C@H]23)OCO4)cc(OC)c1O`, the inhibition entry in [1] was “Active”.

Usually IC50 stands for the point on the concentration scale where inhibition reaches its midpoint. The low end stands for higher potency, the high end for lower potency. Regarding `CC(C)NC(=O)OCc1c(COC(=O)NC(C)C)c(-c2ccc(F)cc2)n2c1Cc1c(n(C)c3ccccc13)C2`, in [2], the result was inactive. The IC50 stood at 15.6 µM in data set [3]; 2.19 µM with MX1 [4]; 25.9 µM in [6]; 7.46 µM in data set [7]; 14.2 µM in the data set on KB; 6.56 µM in [8]. For the same compound, the values for the IC50 in the data set with PC-3, in the data set with HCT-116 and in the data set on CCRF-CEM were 6.71 µM, 6.09 µM and 0.11 µM, respectively. Also, the Activity entry with Mus musculus was “Toxic”. For the same compound, in [5], the “Ratio IC50” value stood at 1.1. For the same compound, the result (in [9]; in data set [10]; in the data set with Escherichia coli; in [12]) was Active. Further, the inhibition in vivo at 35 mg/kg in the data set on MX1 [11] is more than 99%.
